System: RAW264.7
Test: Antiinflammatory activity in mouse RAW264.7 cells assessed as inhibition of LPS-induced NO production by MTT assay
Type: functional, cell-based
Settings: in the assay text read “Griess assay” for “MTT assay”
Procedure, shortened: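 RAW 264.7 mouse macrophages in RPMI 1640 with 10% heat-inactivated FBS, penicillin and streptomycin, seeded 1 × 10⁵ cells/well, adhered 2 h at 37 °C, 5% CO₂. Stimulated with LPS 1 µg/mL for 24 h with or without test agents at various concentrations (DMSO, 0.2% v/v final). Supernatant nitrite read with Griess reagent against a nitrite standard line. MTT viability after 24 h.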

Row | Structure (SMILES) | IC50
1 | Oc1ccc(/C=C/CC[C@@H](O)CCc2ccc(O)cc2)cc1 | 16.1 µM
2 | Oc1ccc(/C=C/CC[C@H](O)CCc2ccc(O)c(O)c2)cc1 | 42 µM
3 | Oc1ccc(/C=C/CC[C@@H](O)CCc2ccc(O)c(O)c2)cc1 | 20.6 µM
4 | Oc1ccc(CCCC[C@H](O)CCc2ccc(O)c(O)c2)cc1 | 5.83 µM
5 | Oc1ccc(CCCC[C@@H](O)CCc2ccc(O)c(O)c2)cc1 | 9.66 µM
6 | Oc1ccc(CC[C@H](O)CC/C=C/c2ccccc2)cc1O | 7.34 µM
7 | CC(=O)O[C@@H](CC/C=C/c1ccc(O)cc1)CCc1ccc(O)c(O)c1 | 6.54 µM
8 | CC(=O)O[C@H](CC/C=C/c1ccc(O)cc1)CCc1ccc(O)c(O)c1 | 15.6 µM
9 | CC(=O)O[C@@H](CCCCc1ccc(O)cc1)CCc1ccc(O)c(O)c1 | 49.5 µM
10 | CC(=O)O[C@H](CCCCc1ccc(O)cc1)CCc1ccc(O)c(O)c1 | 28.5 µM
11 | O=C(CC/C=C/c1ccc(O)cc1)CCc1ccc(O)cc1 | 8.93 µM
12 | O=C(CCCCc1ccc(O)cc1)CCc1ccc(O)cc1 | 5.58 µM
13 | COc1cc(CCC(=O)CCCCc2ccc(O)cc2)ccc1O | 10.6 µM
14 | COc1cc(CCC(=O)/C=C/CCc2ccc(O)cc2)ccc1O | 2.69 µM
15 | Oc1ccc(/C=C/CC[C@H](O)CCc2ccc(O)cc2)cc1 | 9.83 µM
16 | Oc1ccc(CC[C@@H](O)CC/C=C/c2ccccc2)cc1O | 3.86 µM
17 | O=C(CC/C=C/c1ccccc1)CCc1ccc(O)cc1 | 6.98 µM
18 | O=C(/C=C/C=C/c1ccc(O)cc1)CCc1ccc(O)cc1 | 4.79 µM
19 | C[C@]12CCC(=O)C=C1CC[C@@H]1[C@@H]2[C@@H](O)C[C@@]2(C)[C@H]1CC[C@]2(O)C(=O)CO [HYDROCORTISONE] | 40.6 µM
20 | COc1ccc2c(c1)c(CC(=O)O)c(C)n2C(=O)c1ccc(Cl)cc1 [INDOMETHACIN] | 13 µM

From ChEMBL document CHEMBL1268859, “Diarylheptanoids from the Rhizomes of Curcuma kwangsiensis” (J Nat Prod, 2010)
